The nature of assay [1]: Her2 expression decrease, cell viability multiplex – SKBR3 breast tumor cells, AlphaScreen, ATP viability, primary screen (AID 461;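 active means Her2 level under about 52% in both replicate screens, with viability over 70% of control, limit read from the data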;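 on Her2 level: lower value means less Her2 protein in the cells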;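 on viability: percent of carrier control wells set as 100% viability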). To be noted: SKBR3 Her2 protein level, 18-24 h, measured here: SKBR3 viability, ATP luminescence, at 10 µM.
Assay [2] addresses Receptor tyrosine-protein kinase erbB-2 (Homo sapiens) (UniProt P04626). Described as above. To be noted: 18-24 h, at 10 µM, stronger effect = lower value.
Assay [3] is described as follows: reduced viability of SK-BR-3 breast cancer cells – cell-based, 24 h, human, pilot screen (AID 572;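 active means viability at or below 10% of carrier control in both of two separate runs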;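 further: compound exposure lasted between 18 and 24 h rather than exactly 24 h; 100% = carrier-treated control wells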). To be noted: SK-BR-3 viability, CellTiter-Glo luminescence, at 10 µM, stronger effect = lower value.
Assay [4] can be described thus: HUVEC growth inhibition – cell-based, human, primary screen (AID 575;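 active means viability at or below 30% in both replicate assays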;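 further: 100% = median of untreated cell wells with 0.1% DMSO on each plate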). To be noted: HUVEC proliferation, CellTiter-Glo luminescence, 72 h; at 10 µM; stronger effect = lower value. The method in brief: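 material = primary HUVEC, no more than 12 passages | input = 1250 cells per well | controls = vehicle and MePR control wells | measured by = CTG luminescence | times = 72 h compound incubation | format = collagen-coated 384-well format | read-out = % viability vs DMSO wells | doses = single 10 µM dose, 0.1% DMSO, from 5x medium stock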

Assay [5] is described as follows: H69AR cell proliferation blockers – human, duplicate replicates, primary screen (AID 580).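 Further: 100% = mean luminescence of untreated wells and 0% = no signal.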 Particulars: H69AR lung tumor cells viability, ATP luminescence, 72 h; at 10 µM; stronger effect = lower value.
Assay [6] can be described thus: MRP1 drug-resistance reversers in H69AR cells – cell-based, doxorubicin co-treatment, pilot screen (AID 601;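 active means viability loss from added drug above about 55%, and viability with drug at most 40%, in both replicates, limit read from the data, passing the limit was not always enough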). To be noted: CellTiter-Glo, 72 h, at 10 µM; for differential viability (reversal): stronger effect = higher value.
Assay [7] can be described thus: yeast transport mutant growth inhibition pilot in 384-well plates, post-Golgi transport modulator project (AID 636; in the data active means inhibition above about 31%). To be noted: absorbance 615 nm, about 18 h, stronger effect = higher value.
A short description of assay [8]: growth suppression of yeast trafficking mutant, preliminary HTS, modulators of trafficking downstream of Golgi apparatus project, 1536-format plate, OD 615 nm (AID 637; in the data active means inhibition above about 30%). Particulars: yeast transport mutant growth, absorbance 615 nm, 18 h; stronger effect = higher value.
Setting [9] is: H69AR cells + 2 uM doxorubicin, measured here: viability with 2 uM doxorubicin, stronger effect = lower value.
Setting [10] is: H69AR cells, compound alone cytotoxicity.

Active and inactive are the calls of the source.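 How the source made its calls, unless noted: active means viability at or under a set limit in both replicates, limit being median viability minus 3 SD (cut at about 48% in these data, passing the limit was not always enough); inconclusive means at or under the limit in just one replicate; inactive means at or above the limit in both replicates.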

Sequence of Receptor tyrosine-protein kinase erbB-2 (Homo sapiens) (P04626 whole entry, looked up): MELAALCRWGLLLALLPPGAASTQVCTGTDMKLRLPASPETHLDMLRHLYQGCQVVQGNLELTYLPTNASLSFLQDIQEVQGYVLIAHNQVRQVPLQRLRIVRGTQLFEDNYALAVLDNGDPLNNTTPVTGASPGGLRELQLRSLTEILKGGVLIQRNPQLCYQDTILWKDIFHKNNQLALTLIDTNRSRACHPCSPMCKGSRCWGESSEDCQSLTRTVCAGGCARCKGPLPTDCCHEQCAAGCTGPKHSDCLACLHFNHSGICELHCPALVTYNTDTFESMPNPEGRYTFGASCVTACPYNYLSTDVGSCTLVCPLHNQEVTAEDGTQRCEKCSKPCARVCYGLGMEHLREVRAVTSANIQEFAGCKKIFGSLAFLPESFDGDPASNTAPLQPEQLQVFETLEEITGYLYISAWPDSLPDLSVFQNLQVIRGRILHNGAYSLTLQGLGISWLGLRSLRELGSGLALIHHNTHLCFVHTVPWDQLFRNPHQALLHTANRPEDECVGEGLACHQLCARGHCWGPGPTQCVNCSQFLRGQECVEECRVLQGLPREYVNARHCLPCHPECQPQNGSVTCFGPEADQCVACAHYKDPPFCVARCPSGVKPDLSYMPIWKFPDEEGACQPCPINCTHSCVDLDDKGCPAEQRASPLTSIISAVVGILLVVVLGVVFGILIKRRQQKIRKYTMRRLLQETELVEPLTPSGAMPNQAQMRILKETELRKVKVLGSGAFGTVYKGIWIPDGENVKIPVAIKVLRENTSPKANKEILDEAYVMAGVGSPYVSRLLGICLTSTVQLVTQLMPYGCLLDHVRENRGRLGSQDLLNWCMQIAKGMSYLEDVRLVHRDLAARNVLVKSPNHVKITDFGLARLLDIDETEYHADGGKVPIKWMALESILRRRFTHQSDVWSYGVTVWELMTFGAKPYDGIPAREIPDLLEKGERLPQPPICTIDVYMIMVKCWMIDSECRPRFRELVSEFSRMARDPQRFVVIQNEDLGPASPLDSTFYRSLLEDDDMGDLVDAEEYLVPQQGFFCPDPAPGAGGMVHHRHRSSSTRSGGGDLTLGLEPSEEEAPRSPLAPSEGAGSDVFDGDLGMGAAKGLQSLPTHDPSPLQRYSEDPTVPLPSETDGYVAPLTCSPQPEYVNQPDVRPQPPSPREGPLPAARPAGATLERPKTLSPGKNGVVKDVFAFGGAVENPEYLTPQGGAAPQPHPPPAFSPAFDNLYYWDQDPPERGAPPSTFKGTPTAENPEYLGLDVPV

On to `COc1ccc(-c2noc(CSc3nc(N)c(-c4ccccc4)c(=O)[nH]3)n2)cc1OC`, for which the viability in assay [1] is 106%; in assay [3] it was 106% (inactive); in assay [4], 94.6% (inactive); in assay [5], 84.7% (inactive); in assay [6] (setting [9]), 85.4%; in assay [6] (setting [10]), 84.7%. Besides, the Her2 level in assay [2] was 94.5% (inactive). The differential viability (reversal) in assay [6] (H69AR cells + 2 uM doxorubicin) is -0.7% (inactive). Also, the results for the inhibition in assay [7] and in assay [8] were -4.13% (inactive) and -3.97% (inactive), respectively.
Turning to `Cc1cc(C(=O)NCCN2CCN(c3cccc(Cl)c3)CC2)n(-c2ccccc2)n1`, the viability in assay [1] is 98%; in assay [3], 98% (inactive); in assay [4], 42.3% (inactive); in assay [5], 23.7% (active); in assay [6] (setting [9]), 48.2%; in assay [6] (setting [10]) it was 23.7%. For the same compound, in assay [2], the Her2 level is 91.5% (inactive). Besides, the differential viability (reversal) in assay [6] (H69AR cells + 2 uM doxorubicin) was -24.5% (inactive). Also, the results for the inhibition in assay [7] and in assay [8] were -4.8% (inactive) and -1.48% (inactive), respectively.
`O=C(c1ccc2c(c1)c(=O)oc1ccccc12)N1CCCCC1`: the viability in assay [1] is 109%; in assay [3], 109% (inactive); in assay [4], 98.6% (inactive); in assay [5], 101% (inactive); in assay [6] (setting [9]), 87.3%; in assay [6] (setting [10]), 101%. The Her2 level in assay [2] was 86% (inactive). Also, in assay [6] (H69AR cells + 2 uM doxorubicin), the differential viability (reversal) is 14.1% (inactive). The results for the inhibition in assay [7] and in assay [8] were -2.11% (inactive) and 3.17% (inactive), respectively.
With `Clc1cc2c(c(Cn3cnc4ccccc43)c1)OCOC2`, the viability in assay [1] was 109%; in assay [3], 109% (inactive); in assay [4], 87.8% (inactive); in assay [5] it was 98% (inactive); in assay [6] (setting [9]) it was 91.6%; in assay [6] (setting [10]), 98%. Also, in assay [2], the Her2 level was 106% (inactive). Besides, in assay [6] (H69AR cells + 2 uM doxorubicin), the differential viability (reversal) is 6.4% (inactive). The inhibition in assay [7] is -3.33% (inactive); in assay [8], -5.57% (inactive).
In the case of `O=C(Nc1ccc(Cl)cc1)C1CC=CCC1C(=O)OCC(F)(F)C(F)F` (stereo not given), the viability in assay [1] was 93%; in assay [3], 93% (inactive); in assay [4], 103% (inactive); in assay [5], 94.6% (inactive); in assay [6] (setting [9]) it was 87.3%; in assay [6] (setting [10]), 94.6%. Besides, the Her2 level in assay [2] was 92.5% (inactive). Further, the differential viability (reversal) in assay [6] (H69AR cells + 2 uM doxorubicin) is 7.29% (inactive). In addition, the inhibition was -6.89% (inactive) in assay [7] and -3% (inactive) in assay [8].
In the case of `COc1cc2c(C)nc(C)c(C#N)c2cc1OC`, the viability in assay [1] was 111%; in assay [3], 111% (inactive); in assay [4] it was 66.4% (inactive); in assay [5] it was 86.6% (inactive); in assay [6] (setting [9]), 76.5%; in assay [6] (setting [10]) it was 86.6%. The Her2 level in assay [2] was 93.5% (inactive). Further, the differential viability (reversal) in assay [6] (H69AR cells + 2 uM doxorubicin) was 10.1% (inactive). The inhibition in assay [7] is -6% (inactive); in assay [8], -2.74% (inactive).
As to `CNC(=O)CC(C(=O)O)c1ccc(OC(C)C)cc1` (stereo not given), the viability was 105% in assay [1]; 105% (inactive) in assay [3]; 92.3% (inactive) in assay [4]; 90% (inactive) in assay [5]; 85.7% in assay [6] (setting [9]); 90% in assay [6] (setting [10]). In addition, the Her2 level in assay [2] was 85.5% (inactive). For the same compound, the differential viability (reversal) in assay [6] (H69AR cells + 2 uM doxorubicin) is 4.31% (inactive). For the same compound, the inhibition in assay [7] is -5.07% (inactive); in assay [8] it was 1.75% (inactive).
In the case of `CCc1ccc(NC(=O)CSc2nnc(Cc3cccn3C)n2-c2ccc(OC)cc2)cc1`, the viability is 86% in assay [1]; 86% (inactive) in assay [3]; 61.1% (inactive) in assay [4]; 95.6% (inactive) in assay [5]; 99.9% in assay [6] (setting [9]); 95.6% in assay [6] (setting [10]). Besides, the Her2 level in assay [2] is 75% (inactive). For the same compound, in assay [6] (H69AR cells + 2 uM doxorubicin), the differential viability (reversal) was -4.31% (inactive). For the same compound, the inhibition was 1.03% (inactive) in assay [7] and 4.5% (inactive) in assay [8].
In the case of `O=C(NCCCCNC(=O)c1c(F)c(F)c(F)c(F)c1F)c1c(F)c(F)c(F)c(F)c1F`, the viability was 98.5% in assay [1]; 98.5% (inactive) in assay [3]; 97.2% (inactive) in assay [4]; 89.4% (inactive) in assay [5]; 78.9% in assay [6] (setting [9]); 89.4% in assay [6] (setting [10]). The Her2 level in assay [2] is 76.5% (inactive). For the same compound, the differential viability (reversal) in assay [6] (H69AR cells + 2 uM doxorubicin) is 10.4% (inactive). The inhibition in assay [7] is -6.27% (inactive); in assay [8], -3.17% (inactive).
As for `COc1cccc(Oc2cnc(N)nc2-c2ccc(OC)cc2O)c1`, the viability in assay [1] is 91.5%; in assay [3], 91.5% (inactive); in assay [4], 67.1% (inactive); in assay [5], 10.8% (active); in assay [6] (setting [9]) it was 58.2%; in assay [6] (setting [10]) it was 10.8%. The Her2 level in assay [2] was 74.5% (inactive). Further, the differential viability (reversal) in assay [6] (H69AR cells + 2 uM doxorubicin) is -47.3% (inactive). The inhibition in assay [7] was -0.52% (inactive); in assay [8] it was -5.5% (inactive).
`CCOC(=O)c1ccc(NC(=O)c2ccc(NS(C)(=O)=O)cc2)cc1`: the viability was 97% in assay [1]; 97% (inactive) in assay [3]; 92.1% (inactive) in assay [4]; 82.9% (inactive) in assay [5]; 79% in assay [6] (setting [9]); 82.9% in assay [6] (setting [10]). Besides, the Her2 level in assay [2] was 83% (inactive). Also, in assay [6] (H69AR cells + 2 uM doxorubicin), the differential viability (reversal) is 3.85% (inactive). The inhibition in assay [7] was -0.8% (inactive); in assay [8], -4.92% (inactive).
`Cc1cc(NC(=O)NC(=O)c2cccc(OC(F)(F)C(F)F)c2)n[nH]1`: the viability was 99.5% in assay [1]; 99.5% (inactive) in assay [3]; 80.4% (inactive) in assay [4]; 85.2% (inactive) in assay [5]; 98% in assay [6] (setting [9]); 85.2% in assay [6] (setting [10]). Further, in assay [2], the Her2 level was 94% (inactive). For the same compound, the differential viability (reversal) in assay [6] (H69AR cells + 2 uM doxorubicin) was -12.8% (inactive). The inhibition was -3.73% (inactive) in assay [7] and 20% (inactive) in assay [8].
On to `Cc1cc(C)nc(N2CCC(C(=O)NCc3cccc(C(F)(F)F)c3)CC2)n1`, for which the viability is 104% in assay [1]; 104% (inactive) in assay [3]; 76.6% (inactive) in assay [4]; 91.1% (inactive) in assay [5]; 86.2% in assay [6] (setting [9]); 91.1% in assay [6] (setting [10]). Further, the Her2 level in assay [2] was 100% (inactive). The differential viability (reversal) in assay [6] (H69AR cells + 2 uM doxorubicin) is 4.94% (inactive). In addition, the inhibition in assay [7] is -6.08% (inactive); in assay [8] it was -2.33% (inactive).
`CCOc1ccc(Oc2nc(Nc3ccc(C)cc3)nc(N(C)C)n2)nn1`: the viability in assay [1] was 85.5%; in assay [3], 85.5% (inactive); in assay [4], 89.3% (inactive); in assay [5] it was 95.3% (inactive); in assay [6] (setting [9]) it was 84%; in assay [6] (setting [10]), 95.3%. Moreover, in assay [2], the Her2 level was 92% (inactive). For the same compound, the differential viability (reversal) in assay [6] (H69AR cells + 2 uM doxorubicin) is 11.3% (inactive). For the same compound, the figures for the inhibition in assay [7] and in assay [8] were -4.19% (inactive) and 1.97% (inactive), respectively.

The values are drawn from PubChem BioAssay.
